Laboratory results published in ChEMBL document CHEMBL4477223, “Design, synthesis and biological evaluation of N-methyl-N-[(1,2,3-triazol-4-yl)alkyl]propargylamines as novel monoamine oxidase B inhibitors” (Bioorg Med Chem, 2016).

Tests used:
[1] = molecular target: T1, Amine oxidase [flavin-containing] B (Homo sapiens, UniProt P27338); assay: Inhibition of human recombinant MAO-B preincubated for 30 mins followed by p-tyramine hydrochloride addition measured after 30 mins by Amplex red fluorescence based spectrophotometry
T1 sequence (P27338 whole entry): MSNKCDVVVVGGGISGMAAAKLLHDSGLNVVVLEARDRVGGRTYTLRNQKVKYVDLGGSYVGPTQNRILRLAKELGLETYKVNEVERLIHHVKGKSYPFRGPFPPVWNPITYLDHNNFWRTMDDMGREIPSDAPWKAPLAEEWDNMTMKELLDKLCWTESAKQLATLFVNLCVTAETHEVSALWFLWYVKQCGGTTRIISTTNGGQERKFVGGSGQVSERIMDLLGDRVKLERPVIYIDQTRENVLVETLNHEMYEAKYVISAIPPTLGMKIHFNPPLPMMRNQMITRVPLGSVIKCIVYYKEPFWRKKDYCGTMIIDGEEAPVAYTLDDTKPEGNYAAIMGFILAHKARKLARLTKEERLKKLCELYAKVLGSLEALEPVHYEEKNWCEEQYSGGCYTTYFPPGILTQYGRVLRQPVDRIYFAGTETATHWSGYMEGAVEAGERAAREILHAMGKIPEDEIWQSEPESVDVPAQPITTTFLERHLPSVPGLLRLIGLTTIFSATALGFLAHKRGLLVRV

[2] = molecular target: T2, Amine oxidase [flavin-containing] A (Homo sapiens, UniProt P21397); assay: Inhibition of human recombinant MAO-A preincubated for 30 mins followed by p-tyramine hydrochloride addition measured after 30 mins by Amplex red fluorescence based spectrophotometry
T2 sequence (P21397 whole entry): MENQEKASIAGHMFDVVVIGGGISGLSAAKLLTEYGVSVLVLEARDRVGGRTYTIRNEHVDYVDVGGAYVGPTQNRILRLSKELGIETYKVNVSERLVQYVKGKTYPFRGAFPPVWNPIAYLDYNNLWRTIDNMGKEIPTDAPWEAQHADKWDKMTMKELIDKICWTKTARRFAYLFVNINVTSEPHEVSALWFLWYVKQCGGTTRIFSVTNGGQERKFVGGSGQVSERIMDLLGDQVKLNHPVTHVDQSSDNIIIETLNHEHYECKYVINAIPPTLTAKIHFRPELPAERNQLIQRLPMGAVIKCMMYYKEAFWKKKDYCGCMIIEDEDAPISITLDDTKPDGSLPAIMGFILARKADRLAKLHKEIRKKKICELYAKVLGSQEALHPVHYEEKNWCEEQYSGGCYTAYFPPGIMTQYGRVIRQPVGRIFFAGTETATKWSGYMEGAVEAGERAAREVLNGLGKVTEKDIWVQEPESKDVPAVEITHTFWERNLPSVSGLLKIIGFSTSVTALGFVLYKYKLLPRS
Procedure, shortened: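 hrMAO-A at 0.36 U/mL preincubated with serial inhibitor dilutions for 30 min at 37 °C. Reaction started by adding 1 mM tyramine, 0.04 U/mL HRP and Amplex UltraRed in 0.25 mM sodium phosphate pH 7.4 (final). Resorufin fluorescence read at 530/590 nm for at least 30 min. No-compound activity set as 100%. Interference checked without enzyme.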

[3] = Permeability of the compound at pH 7.4 after 18 hrs by PAMPA-BBB assay
[4] = species on record: Homo sapiens; assay: Selectivity index, ratio of IC50 for human recombinant MAO-A to IC50 for human recombinant MAO-B
[5] = molecular target: T1, Amine oxidase [flavin-containing] B; assay: Time-dependent inhibition of human recombinant MAO-B at 10 uM preincubated with enzyme followed by p-tyramine hydrochloride substrate addition by Amplex red fluorescence based spectrophotometry
Procedure, shortened: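 hrMAO-B was preincubated with inhibitor at 10 µM for 0–360 min. After each preincubation, activity was measured in the standard Amplex UltraRed/tyramine/HRP fluorometric assay at 530/590 nm. Results were expressed as % of control samples versus preincubation time.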

[6] = molecular target: T1, Amine oxidase [flavin-containing] B; assay: Irreversible inhibition of human recombinant MAO-B at 50 uM preincubated for 1 h followed by 100 fold enzyme dilution and p-tyramine hydrochloride substrate addition measured after 40 mins by Amplex red fluorescence based spectrophotometry

Row | Compound | IC50 [1] [µM] | IC50 [2] [µM] | Papp at 18 h [3] [×10⁻⁶ cm/s] | Ratio IC50 [4] | TDI [5] | inhibition (INH) [6]
1 | C#CCN(C)CCc1nnn(-c2ccccc2)c1CC | 213 | 7.5 | 17 | 0.04 | – | –
2 | C#CCN(C)Cc1cn(CCc2ccccc2)nn1 | 11.2 | > 500 | 0.6 | > 44.6 | – | –
3 | CN(C)CCCN1c2ccccc2Sc2ccccc21 [PROMAZINE] | – | – | 8.8 to 13.8 | – | – | –
4 | CC(=O)[C@H]1CC[C@H]2[C@@H]3CCC4=CC(=O)CC[C@]4(C)[C@H]3CC[C@]12C [PROGESTERONE] | – | – | 9.3 to 16.8 | – | – | –
5 | C#CCN(C)Cc1cn(CC)nn1 | 249 | 135 | – | 0.5 | – | –
6 | C#CCN(C)Cc1nnn(C)c1CCCC | 94.7 | < 300 | 29.9 | < 3.2 | – | –
7 | C#CCN(C)CCc1nnn(-c2ccccc2)c1CCCC | 156 | 17.3 | 21.4 | 0.1 | – | –
8 | C#CCN(C)CCc1nnn(C(C)c2ccccc2)c1C (stereo not given) | 134 | 47 | 20 | 0.4 | – | –
9 | CNCCCN1c2ccccc2CCc2ccccc21 [DESIPRAMINE] | – | – | 12 to 17.8 | – | – | –
10 | C#CCN(C)CCc1cn(CCc2ccccc2)nn1 | 173 | 56.1 | 14.8 | 0.3 | – | –
11 | C#CCN(C)Cc1cn(Cc2ccccc2)nn1 | 129 | > 500 | 2.3 | > 3.9 | – | –
12 | Clc1cccc(Cl)c1N=C1NCCN1 [CLONIDINE] | – | – | 5.3 to 6.5 | – | – | –
13 | C#CCN(C)Cc1ccc(Cc2cn(C)nn2)cc1 | 0.6 | 0.5 | 14.8 | 0.9 | – | –
14 | C#CCN(C)Cc1nnn(CC)c1C | 105 | 267 | – | 2.6 | – | –
15 | C#CCN(C)CCc1cn(Cc2ccccc2)nn1 | 3.5 | 97.1 | 15.6 | 27.7 | Active | Active
16 | CCn1cc(C(=O)O)c(=O)c2cc(F)c(N3CCNC(C)C3)c(F)c21 (stereo not given) [LOMEFLOXACIN] | – | – | < 0.78 | – | – | –
17 | CN/C(=N/CCSCc1nc[nH]c1C)NC#N [CIMETIDINE] | – | – | < 0.7 | – | – | –
18 | C#CCN(C)Cc1cccc(Cc2cn(C)nn2)c1 | 65 | 2.1 | 15.6 | 0.03 | – | –
19 | CCn1cc(C(=O)O)c(=O)c2cc(F)c(N3CCNCC3)cc21 [NORFLOXACIN] | – | – | 0.1 to 0.9 | – | – | –
20 | C#CCN(C)CCc1nnn(CC)c1C | 238 | 91.2 | – | 0.4 | – | –
21 | C#CCN(C)CCc1cn(CC)nn1 | 374 | 554 | – | 1.5 | – | –
22 | CN1C(C(=O)Nc2ccccn2)=C(O)c2ccccc2S1(=O)=O [PIROXICAM] | – | – | 1.93 to 2.5 | – | – | –
23 | C#CCN(C)CCc1nnn(-c2ccccc2)c1CCC | 157 | 26.1 | 17.2 | 0.2 | – | –
24 | C#CCN(C)CCc1ccc(Cc2cn(C)nn2)cc1 | 5.2 | 27.4 | 4.5 | 5.3 | – | –
